Cneo AK release: Cryptococcus neoformans cell lysis inducers, primary screen, AK release luminescence, single concentration. lysis activity, % at 15 µM. C. neoformans lysis, adenylate kinase release luminescence, 4 h; normalised: neutral wells 0, clomiphene wells 100. AID 651654, 2012. 360,000 tested, 0.2% active;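 active means mean lysis activity across replicates of at least 80%, whatever share of replicates individually reach that level; inactive means mean lysis activity below 80%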
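Material – Cryptococcus neoformans yeast cells · Quantity – 5 × 10^6 yeast cells/mL · Buffer or medium – YPD medium · Compound – single dose · Timing – 4 h static compound exposure, 37 °C, read 1 h post-reagent · Signal – adenylate kinase release luminescence · Read-out basis – lysis from increased AK signal · Benchmarks – Clomiphene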
Ecoli rRNA inh: reduced GFP signal of wild-type E. coli, primary screen, bacterial rRNA inhibitor project, GFP/RFP fluorescence, OD600, single point; E. coli WT GFP vs humanized-ribosome RFP mutants, 24 h; active compounds read low; DMSO median 0, no signal -100; GFP signal change (wild-type ribosome), % (concentration not given with the values); 350,000 tested, 1.6% active;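 active means significant combined selectivity score with lowered wild-type GFP, culture density cut under 30%, mutant RFP and density less affected; inactive means any of these conditions unmet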
SIRT5 inh: SIRT5 desuccinylase inhibitors, primary screen, biochemical, fluorescence imaging, single point, set 5. NAD-dependent protein deacylase sirtuin-5, mitochondrial (Homo sapiens), Q9NXA8. Purified SirT5, succinyl-peptide AMC, trypsin-coupled fluorescence. inhibition, % at 15 µM. 330,000 tested, 1.1% active; in the data active means inhibition above about 15%; inconclusive means no clear call, values can overlap the other calls
Target sequence (Q9NXA8 whole entry, looked up): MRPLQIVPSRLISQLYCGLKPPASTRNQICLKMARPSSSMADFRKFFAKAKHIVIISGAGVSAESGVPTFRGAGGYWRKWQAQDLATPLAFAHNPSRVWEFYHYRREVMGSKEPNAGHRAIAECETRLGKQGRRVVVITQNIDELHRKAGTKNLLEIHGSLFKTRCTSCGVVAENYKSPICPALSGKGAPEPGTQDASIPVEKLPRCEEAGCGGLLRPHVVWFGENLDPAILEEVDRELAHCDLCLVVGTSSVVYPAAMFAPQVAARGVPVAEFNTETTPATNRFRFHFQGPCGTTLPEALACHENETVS
S100A4 inh HTS: inhibitors of S100A4-myosin IIA peptide binding, primary screen, biochemical, fluorescence polarization, TAMRA-MyoIIA peptide; inhibition, % at 10.7 µM; 360,000 tested, 0.14% active;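 active means mean inhibition of at least 70% across replicates, with every replicate also reaching that level; inconclusive means mean inhibition reaches 70% but some replicates fall short; inactive means mean inhibition below 70%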
Target sequence (P26447 whole entry, looked up): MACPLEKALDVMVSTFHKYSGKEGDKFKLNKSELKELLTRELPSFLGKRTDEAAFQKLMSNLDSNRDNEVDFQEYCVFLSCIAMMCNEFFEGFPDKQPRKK
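assay system = human S100A4 monomer with TAMRA-labelled myosin IIA peptide | also added = labelled myosin peptide probe, 5 nM | incubation = 5 min between mix addition and reading | control set = DMSO and TFP controls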
C2C12 statin: suppressors of statin myotoxicity in C2C12 myotubes, primary screen, cell-based, single point, plate reader; 330,000 tested, 0.78% active; rescue of ATP level, % at 7.49 µM; C2C12 myotubes + simvastatin, ATP luminescence, 48 h; scaled: DMSO 0, geranylgeraniol control 100; AID 602340, 2012;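 active means mean ATP rescue above about 67%, or every replicate alone reaching that limit, limit read from the data, passing the limit was not always enough; inconclusive means no clear call, values can overlap the other calls; inactive means mean under the limit and some replicate under it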;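 further: myotubes were challenged with 10 µM simvastatin during compound exposure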
PGC1a acetyl inh: inhibitors of PGC1a acetylation signal, primary screen, cell-based, U2OS, AlphaScreen, inhibitor mode. AlphaScreen anti-acetyl-lysine; with virally co-expressed GCN5 acetyltransferase. inhibition, % at 15.6 µM. 350,000 tested, 0.17% active;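 active means every replicate shows inhibition of at least 40%; inconclusive means mean inhibition at least 40% but some replicate below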
HepG2 cytotox: cytotoxicity in HepG2 cells, dose response, cytotoxicity control, cell-based, CellTiter-Glo luminescence, cherry-pick, set 4 | shares compounds with Ecoli rRNA inh | HepG2 viability, ATP luminescence, 72 h | activity change, negative = cytotoxicity, unspecified at 26 µM | 30 tested, under 10 active | AID 743480, 2014;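 active means compounds whose fitted half-maximal signal-loss concentration is at most twice their highest valid dose; inconclusive means flat curve with 30 to 70% signal loss, or poor fit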
AID977621: growth inhibition of wild-type GFP E. coli, dose response, H69 mutant RFP, cherry-pick; shares compounds with Ecoli rRNA inh; E. coli wild-type GFP strain growth, fluorescence, 24 h; activity change, negative = inhibition at 50 µM; 1,900 tested, under 10 active; AID 977621, 2014;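 active means Wild-type ribosome reporter drop at least double the humanized mutant ribosome reporter drop, growth loss under a set limit; inconclusive means no clear call, values can overlap the other calls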;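 further: wild-type GFP and H69 mutant RFP strains grown together 50/50 in each well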
AID977628: E. coli growth inhibition, wild-type GFP versus h24 humanized RFP strain, dose response, h24 mutant RFP vs wild-type GFP, cherry-pick | shares compounds with Ecoli rRNA inh | E. coli WT GFP strain growth, fluorescence, 24 h | activity change, negative = inhibition at 50 µM | 1,900 tested, under 10 active | AID 977628, 2014;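 active means compound lowering the normal-ribosome reporter at least twice as much as the humanized-ribosome reporter, growth loss under a set limit; inconclusive means no clear call, values can overlap the other calls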;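 further: wild-type GFP and h24 humanized RFP strains co-cultured 1 to 1 per well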
Numbers stand for hits; - = inactive; ? = inconclusive; . = no result given. Compounds with a hit are over-represented: about 3% of the library has one in this group of screens.

SMILES	Cneo AK release	Ecoli rRNA inh	SIRT5 inh	S100A4 inh HTS	C2C12 statin	PGC1a acetyl inh	AID977621	AID977628	others
Cc1noc(C)c1S(=O)(=O)N(C)C[C@@H]1Oc2ccc(NS(C)(=O)=O)cc2CC(=O)N([C@H](C)CO)C[C@H]1C	-	-	-	-	-	-	.	.
C[C@@H]1CN([C@H](C)CO)C(=O)c2cc(NC(=O)Nc3ccc(F)cc3)ccc2O[C@@H](C)CCCCO[C@@H]1CN(C)C(=O)c1ccccc1	-	-	-	-	.	-	.	.
COc1ccc2c3c([nH]c2c1)[C@@H](CO)N(C(=O)c1cccc(F)c1)CC31CN(S(=O)(=O)c2cccs2)C1	.	-	.	.	.	.	.	.
COC(=O)CC#C[C@H](C)[C@@H](NS(=O)(=O)c1ccc([N+](=O)[O-])cc1)C(C)(C)C	.	-13	.	-	.	.	?	?
Cc1noc(C)c1NC(=O)Nc1ccc2c(c1)C(=O)N([C@H](C)CO)C[C@@H](C)[C@@H](CN(C)C(=O)Nc1ccc3c(c1)OCO3)OCCCC[C@@H](C)O2	-	-41	-	-	.	-	.	?	HepG2 cytotox=-
O=C(Nc1ccc2nc(-c3ccccc3)[nH]c2c1)c1cccs1	-	-32	-	-	-	-	-	.
Cc1[nH]c(=S)sc1Cc1ccc(Cl)c(Cl)c1	.	-40	-	-	.	.	.	.	HepG2 cytotox=-
CN1c2ccc(C#Cc3cccnc3)cc2[C@H]2[C@H](CCN2S(=O)(=O)c2cccc(F)c2)[C@H]1CO	-	-	-	-	-	-	.	.
Cc1ccc(S(=O)(=O)N2CC[C@H]3[C@H](CO)Nc4ccc(Br)cc4[C@H]32)cc1	-	-25	-	-	-	-	.	?	HepG2 cytotox=-
CC(C)(C)N(Cc1ccccc1)C(=O)COC(=O)Cn1cnc2ccccc2c1=O	.	-32	-	-	.	-	-	-
C[C@H](CO)N1C[C@H](C)[C@@H](CN(C)C(=O)Nc2cccc3ccccc23)Oc2c(NS(=O)(=O)c3cccs3)cccc2C1=O	-	-	-	-	-	-	.	.
CCNC(=O)[C@@H]1[C@@H](CO)[C@@H]2Cn3c(ccc(-c4ccccc4)c3=O)[C@H]1N2Cc1cccnc1	-	-	-	-	-	.	.	.
O=C(NCC[C@@H]1CC[C@@H](NS(=O)(=O)Cc2ccccc2)[C@H](CO)O1)C1CCCC1	-	-	-	-	-	-	.	.
CCN(CC(=O)Nc1cccc(S(=O)(=O)N2CCCC2)c1)CC(=O)Nc1ccccc1OC	.	-18	-	-	.	.	-	-
O=C(Nc1ccc(F)cc1)c1ccc(CSc2ccccc2)o1	.	-	.	-	.	.	.	.
Nc1nnnn1/N=C/c1ccccc1Cl	-	-	.	-	-	-	.	.
COc1ccc(OC(C)C(=O)Nc2cccc(F)c2)cc1 (stereo not drawn)	.	-23	-	-	.	-	-	?
CO[C@H]1CN(C)C(=O)c2cc(NC(=O)Nc3ccccc3)ccc2OC[C@H](C)N(C(=O)CC2CC2)C[C@H]1C	-	-	-	-	-	-	.	.
COc1ccc(NC(=O)N(C)C[C@@H]2Oc3ccc(NC(=O)Nc4ccc(F)cc4)cc3C(=O)N([C@H](C)CO)C[C@H]2C)cc1	-	-	-	-	-	-	.	.
COc1ccc(C(=O)Nc2nc3ccc(OC)cc3s2)cc1	-	-32	-	-	-	.	.	?
C[C@@H]1CCCCO[C@H](CN(C)C(=O)Cc2ccccc2)[C@H](C)CN([C@@H](C)CO)C(=O)c2cc(NC(=O)Nc3cccc4ccccc34)ccc2O1	-	-	-	-	.	-	.	.
Cc1nnc2sc(SCC(=O)Nc3ccc(Br)cc3)nn2c1=O	.	-24	.	-	-	-	-	.
CC(C)[C@@H]1CC[C@@H](C)C[C@H]1O	-	-14.3	-	-	-	-	-	?
COc1ccc(C(=O)COc2ccc(F)cc2)c(O)c1	-	-21	-	-	-	-	-	-
C[C@@H]1CN([C@@H](C)CO)C(=O)c2cc(NS(=O)(=O)c3cccs3)ccc2O[C@@H](C)CCCCO[C@@H]1CN(C)Cc1ccc(C(=O)O)cc1	-	-	-	-	.	-	.	.
SMILES	Cneo AK release	Ecoli rRNA inh	SIRT5 inh	S100A4 inh HTS	C2C12 statin	PGC1a acetyl inh	AID977621	AID977628	others
COc1cc2c(cc1[N+](=O)[O-])-c1ccc([N+](=O)[O-])cc1C2	-	-23	.	-	-	-	.	?	HepG2 cytotox=-
C[C@H](CO)N1C[C@H](C)[C@H](CN(C)C(=O)C2CC2)Oc2ncc(C3=CCCC3)cc2C1=O	.	-	.	.	-	-	.	.
CCCC[n+]1ccn(-c2nc3ccccc3nc2[N-]S(=O)(=O)c2cccs2)c1	-	-25.8	-	-	-	-	.	-
CCOCCCNC(=O)CN1C(=O)/C(=C/c2ccccc2C)Sc2ccccc21	-	-	-	-	-	.	.	.
C[C@@H]1CCCCO[C@H](CN(C)C)[C@H](C)CN([C@H](C)CO)C(=O)c2cc(NC(=O)Nc3cccc4ccccc34)ccc2O1	-	-	-	-	-	-	-	.
CSc1nc(N)nc(SC2C=CCCC2)c1C#N (stereo not drawn)	-	-24	-	-	-	-	.	?	HepG2 cytotox=-
CO[C@H]1CN(C)C(=O)c2cc(NC(=O)Nc3ccccc3)ccc2OC[C@H](C)N(C(=O)CC2CC2)C[C@@H]1C	-	-	-	-	-	-	.	.
CCN(CC)CCCN(C(=O)c1ccco1)c1nc(-c2ccc(C)cc2)cs1	-	-34	-	-	-	-	?	?
CNC[C@@H]1OCCCC[C@H](C)Oc2ccc(N)cc2C(=O)N([C@@H](C)CO)C[C@H]1C	-	.	-	-	-	-	.	.
COc1ccc2c3c(n(C)c2c1)[C@H](CO)N(C(=O)c1ccccc1)CC31CN(C)C1	.	-	.	.	.	-	.	.
